Screening data as filed in PubChem.
The list is not random: actives were taken first. Their share in the collection is about 2.5%.
dFosB act: mouse delta FosB homodimer activation; P13346; purified delta FosB, TAMRA-CDK5 oligo fluorescence polarization; percent of positive-control signal above neutral wells; activation, % at 25 µM; 340,000 tested, 0.99% active; AID 493131;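 active = mean activation above about 17%, with every replicate also reaching it, limit read from the data, passing the limit was not always enough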
VIM-2 inh: blocks Pseudomonas aeruginosa VIM-2 metallo-beta-lactamase; 290,000 tested, 0.89% active; AID 1527; purified VIM-2, nitrocefin hydrolysis, epi-absorbance fluorescence; inhibition, % at 5.6 µM;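 active = inhibition above the mean of all tested compounds plus 3 SD, cutoff set per screening run, cut at about 7.5% in these data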;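 note: red hydrolysis product quenches plate fluorescence so inhibitors raise well fluorescence; 0% = enzyme with DMSO and 100% = DMSO without enzyme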
IMP-1 inh: blocks Pseudomonas aeruginosa IMP-1 metallo-beta-lactamase; purified IMP-1, nitrocefin hydrolysis, epi-absorbance fluorescence; inhibition, % at 5.6 µM; 290,000 tested, 0.45% active; AID 1556;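 active = inhibition above the mean plus 3 SD of all compounds in the same screening run, cut at about 4.5% in these data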;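 note: 0% = IMP-1 with DMSO and 100% = DMSO wells lacking enzyme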
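Test system: recombinant IMP-1 enzyme, purified / Medium: HEPES buffer pH 7.1 with ZnSO4 and Brij 35 / Doses: single dose, 5.6 µM / Times: 25 °C, 15 min preincubation, 25 min reaction / Detection: Epi-absorbance via hydrolysed-nitrocefin quenching of white-plate fluorescence, 480/530 nm, EDTA stop / Evaluation: percent inhibition from optical density relative to buffer-blank wells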
m5-HT2A agonist: agonists of mouse serotonin 5-HT2A receptor (HTR2A). 360,000 tested, 0.66% active. CHO-K1 mHTR2A beta-arrestin complementation, luminescence; percent of 30 µM serotonin response. AID 624169. activation, % at 7.6 µM;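 active = activation above a run cutoff, the mean activation of all tested compounds plus 3 SD, cut at about 14% in these data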;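 note: 0% = plate median of compound wells and 100% = 30 µM serotonin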
OPRM1 ag: counter-screen for mouse HTR2A agonists: human mu opioid receptor agonists. shares compounds with m5-HT2A agonist. U2OS OPRM1 beta-arrestin PathHunter, luminescence; DMSO 0%, DAMGO 9.3 µM 100%. activation, % at 9.3 µM. 2,300 tested, 5.3% active. AID 624380;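 active = mean activation above the mean of DMSO-only wells plus 3 SD, cut at about 0.5% in these data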
Target sequence (P35372 whole entry, looked up): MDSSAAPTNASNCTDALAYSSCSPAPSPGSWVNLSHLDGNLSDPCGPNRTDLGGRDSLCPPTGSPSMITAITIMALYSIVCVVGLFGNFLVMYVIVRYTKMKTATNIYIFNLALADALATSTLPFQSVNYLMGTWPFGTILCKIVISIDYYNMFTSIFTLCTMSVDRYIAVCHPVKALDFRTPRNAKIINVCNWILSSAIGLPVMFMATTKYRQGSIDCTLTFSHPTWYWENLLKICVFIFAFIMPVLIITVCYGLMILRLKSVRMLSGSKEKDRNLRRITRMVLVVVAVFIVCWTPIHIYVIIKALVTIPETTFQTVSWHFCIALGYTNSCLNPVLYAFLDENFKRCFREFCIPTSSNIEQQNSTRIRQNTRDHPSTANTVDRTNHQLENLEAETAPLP
HTR2A ag conf: mouse HTR2A agonism confirmed; shares compounds with m5-HT2A agonist; CHO-K1 PathHunter beta-arrestin recruitment, luminescence; DMSO 0%, 30 µM serotonin 100%; activation, % at 7.6 µM; 2,300 tested, 19% active; AID 624381;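 active = mean activation across triplicates above the hit threshold derived in the original primary screen, cut at about 15% in these data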
Numbers without * were called inactive; x = no result shown.

SMILES | dFosB act | VIM-2 inh | IMP-1 inh | m5-HT2A agonist | OPRM1 ag | HTR2A ag conf
COc1ccc(NC(=O)c2cc([N+](=O)[O-])ccc2O)cc1 | 1.5 | -0.8 | -1.3 | 14.9* | -0.5 | -3.2
CCN1CCN(C(CNS(=O)(=O)c2ccc(OC)cc2)c2cccnc2)CC1 (stereo not drawn) | -4.4 | -0.6 | -1.2 | 14.7* | -0.6 | -4.6
O=C(Nc1ccncc1)C1CCN(S(=O)(=O)c2c(Cl)cccc2Cl)CC1 | -2.0 | x | x | 2.0 | x | x
COc1ccc(C(=O)NNC2=CC(=O)CC(C)(C)C2)cc1 | 3.7 | -2.5 | -3.2 | 18.8* | -0.6 | 0.8
O=C(NCc1ccncc1)c1ccc(S(=O)(=O)Nc2ccccc2)cc1 | -1.4 | x | x | 14.6* | -0.5 | -5.0
Cc1cc2nc(N3CCN(C(=O)c4ccco4)CC3)sc2cc1C | -9.1 | x | x | 6.7 | x | x
Cc1cc(C)n(C(=O)c2cc([N+](=O)[O-])cc([N+](=O)[O-])c2)n1 | -3.0 | -1.9 | -3.5 | 44.7* | -0.2 | -3.5
COCCN(Cc1ccccc1)C(=O)c1ccc(C(=O)c2ccccc2)cc1 | -13.5 | x | x | 22.3* | -0.2 | -2.0
O=C(c1ccc(NC2=NC3CS(=O)(=O)CC3S2)cc1)N1CCN(c2ccccc2F)CC1 (stereo not drawn) | -5.9 | 0.3 | 0.0 | 23.7* | -0.6 | -4.2
Cc1cc(NC(=O)C(C)SCC(=O)OCc2ccc([N+](=O)[O-])cc2)no1 (stereo not drawn) | 1.7 | x | x | -3.9 | x | x
Cc1cccc(CCNS(=O)(=O)c2cc3c(cc2C)NC(=O)CO3)c1 | -12.1 | -3.2 | -2.6 | 20.9* | -0.5 | -4.2
COc1cccc(CN2CCCN(S(=O)(=O)c3ccc(Br)cc3)CC2)c1 | -13.2 | -2.5 | -6.6 | 28.8* | -0.4 | 5.4
O=S(=O)(Nc1ccc2oc(-c3ccccc3)nc2c1)c1ccccc1 | -6.6 | -2.0 | 1.6 | 15.2* | 0.3 | 4.5
Oc1cc2c(cc1O)[C@@H](c1ccccc1)CNCC2 | -2.3 | -1.5 | -1.8 | 19.1* | -0.2 | 47.5*
CCCN1C(=O)/C(=C\C=C2\N(CC)c3ccccc3C2(C)C)SC1=S | -99.4 | -2.8 | -0.6 | -2.3 | x | x
CCCCCNC(=O)c1cn(CC)c2cc(N3CCN(C)CC3)c(F)cc2c1=O | -8.9 | 2.9 | 0.5 | 0.8 | x | x
CCN(CC)C(=O)Cn1cc(C(=O)C(=O)N2CCN(C)CC2)c2ccccc21 | 1.5 | -1.9 | -0.8 | 16.4* | -0.7 | 0.3
CN=C(C)/C(C(=O)OC)=C(/O)c1c(F)cccc1F | -4.9 | -1.4 | -3.3 | 12.2 | x | x
Cc1ccc(NC(=O)C2CCCN(C(=O)c3ccc(Cl)cc3)C2)cc1S(=O)(=O)N1CCOCC1 (stereo not drawn) | -2.4 | -1.6 | -1.4 | 5.1 | x | x
CN1CCN(c2ccc(Cl)cc2NC(=O)c2ccc(=O)n(C)n2)CC1 | 7.3 | -2.7 | -5.6 | 18.4* | -0.5 | 1.3
CC1(C)Oc2ccc3ccc(=O)oc3c2/C(=C/Nc2cccc(O)c2)C1=O | -2.7 | -2.6 | -0.5 | 16.6* | -0.2 | 4.1
CN(C)c1ccc(C(=O)c2ccccc2C(=O)O)c(O)c1 | -6.8 | 4.1 | -3.4 | 17.0* | -0.6 | -2.1
COCCNc1ccc(-c2nn(C)c(=O)c3ccccc23)cc1[N+](=O)[O-] | -11.6 | 1.7 | -2.2 | 1.5 | x | x
Cc1csc(=O)n1CC(=O)Nc1ccc(C(C)C)cc1 | -6.4 | x | x | -3.9 | x | x
O=C(c1ccco1)N1CCN(Cc2ccc(Br)cc2)CC1 | -6.0 | -2.6 | -2.6 | 14.8* | -0.3 | 90.2*
Cc1ccc(N(CC(=O)NC2CCCC2)C(=O)c2c(C)noc2C)cc1C | -8.0 | -2.2 | -3.2 | 15.0* | -0.3 | -1.3
C#CCN(C[C@H]1[C@H](OC(=O)NC2CC2)[C@H](OC(=O)NC2CC2)C[C@@H](C(=O)OC)[C@H]1C(=O)OC)S(=O)(=O)c1ccc(C)cc1 | x | x | x | -3.9 | x | x
O=C(CN1C(=O)NC2(CCCCCC2)C1=O)Nc1ccc(OC(F)(F)F)cc1 | x | x | x | 3.0 | x | x
COc1ccccc1CNCC(=O)Nc1ccccc1-n1cccc1 | -3.5 | -1.5 | -1.2 | 16.0* | -0.1 | 7.8
CN1CCN(c2ncnc3c2ncn3[C@H]2CN(Cc3ccncc3)C[C@@H](CO)O2)CC1 | x | x | x | 14.9* | x | -6.2
